Laboratory results as given in PubChem BioAssay AID504513 (The Scripps Research Institute Molecular Screening Center, 2011).
Active and inactive are the calls of the source.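 How the source made its calls: active means PAFAH2 inhibition at least 50% at 0.2 µM with under 50% on each related off-target enzyme; inactive means the rest, including PAFAH2 hits that also hit off-targets.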

Assays:
Assay in all cases: PAFAH2 inhibition and serine hydrolase selectivity, late-stage follow-up, cell lysate, fluorescence, gel-based ABPP, BW5147 T-cell proteome, powder samples (AID 504513);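 further: 0% = DMSO-only band intensity and 100% = blank gel background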
APEH = conditions: BW5147 mouse T-cell proteome, FP-Rh gel ABPP, stronger effect = higher value
In short: (§1)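 assay system = mouse BW5147 T-cell soluble lysate | amount = 1 mg/mL soluble protein | schedule = compound pretreatment 30 min, then 30 min probe labelling at 25 °C | measured by = in-gel fluorescence of probe-labelled bands, integrated optical density | evaluation = percent band labelling lost versus DMSO control | control set = DMSO-only sample as high, blank gel area as low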

ESD = conditions: BW5147 mouse T-cell proteome, FP-Rh gel ABPP, stronger effect = higher value
In short: as §1

[1] = molecular target: Platelet-activating factor acetylhydrolase 2, cytoplasmic (Mus musculus) (UniProt Q8VDG7); conditions: FP-Rh gel ABPP, stronger effect = higher value
In short: as §1

ABHD11 = conditions: BW5147 mouse T-cell proteome, FP-Rh gel ABPP, stronger effect = higher value
In short: as §1

LYPLA1 = conditions: BW5147 mouse T-cell proteome, FP-Rh gel ABPP, stronger effect = higher value
In short: as §1

Platelet-activating factor acetylhydrolase 2, cytoplasmic (Mus musculus), sequence (Q8VDG7 whole entry, looked up): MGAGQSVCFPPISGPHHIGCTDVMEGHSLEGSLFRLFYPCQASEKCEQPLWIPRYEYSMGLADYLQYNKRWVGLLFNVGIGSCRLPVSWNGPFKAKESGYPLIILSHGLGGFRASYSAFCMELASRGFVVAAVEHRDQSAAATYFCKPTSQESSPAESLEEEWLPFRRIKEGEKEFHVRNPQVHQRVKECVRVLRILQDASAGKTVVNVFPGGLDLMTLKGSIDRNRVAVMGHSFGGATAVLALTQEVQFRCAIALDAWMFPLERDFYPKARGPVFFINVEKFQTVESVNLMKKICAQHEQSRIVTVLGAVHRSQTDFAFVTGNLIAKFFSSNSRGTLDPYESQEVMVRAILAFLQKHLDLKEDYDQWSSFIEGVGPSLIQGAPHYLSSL

- inhibition (APEH; at 1 µM): 100%
- inhibition (APEH; inhibition, at 0.02 µM): 0%
- inhibition (APEH; inhibition, at 0.2 µM): 100%
- inhibition (ESD; at 1 µM): 0% (inactive)
- inhibition (ESD; inhibition, at 0.02 µM): 0%
- inhibition (ESD; inhibition, at 0.2 µM): 0%
- inhibition ([1]; PAFAH2, at 1 µM): 100%
- inhibition ([1]; PAFAH2, inhibition, at 0.02 µM): 25%
- inhibition ([1]; PAFAH2, inhibition, at 0.2 µM): 100%
- inhibition (ABHD11; at 1 µM): 50%
- inhibition (ABHD11; inhibition, at 0.02 µM): 0%
- inhibition (ABHD11; inhibition, at 0.2 µM): 50%
- inhibition (LYPLA1; at 1 µM): 0% (inactive)
- inhibition (LYPLA1; inhibition, at 0.02 µM): 0%
- inhibition (LYPLA1; inhibition, at 0.2 µM): 0%
Compound: O=C(N1CCCC1)n1ncc(-c2ccc(OC(F)(F)F)cc2)n1
